High-throughput results deposited in PubChem by several laboratories.
The full list was thinned out, with hits kept by preference.
DAT uptake mod: changed hDAT dopamine uptake under cocaine IC80, either direction, primary screen, cocaine antagonist project, cell-based, LLC-PK1 hDAT, [14C]-dopamine uptake, MLSMR; Sodium-dependent dopamine transporter (Homo sapiens), Q01959; LLC-PK1 hDAT cells, [14C]-dopamine uptake with cocaine IC80; actives deviate in either direction; B-score at 10 µM; 110,000 compounds, 1.3% hits; AID 449768, 2010;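 active = Z score or B-score, a plate-position-corrected score, falls beyond the plate's 99.7% confidence bounds, in either direction; inactive = both scores lie inside the 99.7% bounds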
MMP13 inh: human MMP13 inhibitors, primary screen, biochemical, FRET peptide cleavage; Collagenase 3 (Homo sapiens), P45452; MMP-13 fTHP FRET cleavage, Mca fluorescence; inhibition, % at 4 µM; 65,000 compounds, 0.07% hits; AID 570, 2006;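 active = inhibition above the mean of compound-free control plate wells plus 3 SD, cut at about 14% in these data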
Calb biofilm kill: clotrimazole potentiators killing Candida biofilms, primary screen, with clotrimazole, Alamar Blue; C. albicans biofilm + clotrimazole; inhibition, % at 6 µM; 85,000 compounds, 0.14% hits; AID 834, 2007;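 active = inhibition above 20%; inactive = inhibition below 20%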;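 note: preformed 24 hr biofilms exposed to compound for 48 hr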
AP ELISA ortho: alternative complement pathway inhibitors, primary screen, biochemical, ELISA, human serum, orthogonally pooled compounds; LPS-coated ELISA, C3 deposition; tested in compound mixtures; 62,000 compounds, 0.08% hits; inhibition, % at 5 µM;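 active = inhibition above 30% in each of the two pooled mixtures holding the compound, so the lower value exceeds 30%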
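Assay system: human serum alternative complement pathway, C3 deposition on LPS-coated wells; Dosing: 5 µM per compound in ten-compound mixtures; Detection: Anti-C3 ELISA, OD 450 nm; Buffer or medium: Mg2+-EGTA GVB++ buffer containing human serum at 1:15 dilution; Timing: 1 h at 37 °C; Replication: two different pools per compound.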
D1 mod: D1 CRE-luciferase signal change, two-sided – cell-based, HEK293 D1, dopamine EC30, D1 allosteric modulator project, primary screen. D(1A) dopamine receptor (Homo sapiens), P21728. dopamine EC30 potentiation; actives deviate in either direction. B-score at 10 µM. 58,000 compounds, 5.9% hits;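 active = luminescence count or its row- and column-corrected plate score outside the 99.7% band of the plate's sample wells, on either side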
Target sequence (P21728 whole entry, looked up): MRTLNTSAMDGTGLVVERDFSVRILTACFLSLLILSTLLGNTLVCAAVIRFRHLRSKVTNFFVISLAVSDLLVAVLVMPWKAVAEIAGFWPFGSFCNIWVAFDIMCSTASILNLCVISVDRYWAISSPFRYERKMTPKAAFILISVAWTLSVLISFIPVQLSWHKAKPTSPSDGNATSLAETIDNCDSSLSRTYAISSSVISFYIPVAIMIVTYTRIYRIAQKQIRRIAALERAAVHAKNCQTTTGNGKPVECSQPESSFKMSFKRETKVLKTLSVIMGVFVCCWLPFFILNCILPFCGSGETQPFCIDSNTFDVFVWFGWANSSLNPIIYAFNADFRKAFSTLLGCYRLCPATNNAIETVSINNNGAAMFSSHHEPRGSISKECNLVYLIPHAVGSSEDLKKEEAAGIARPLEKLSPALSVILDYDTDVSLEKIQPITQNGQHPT
Of the large screens only hits and unclear results are named; the others gave an inactive call.

Oc1c(Cl)cc(Cl)cc1/C=N/c1nccs1	DAT uptake mod 4.36 (no result: MMP13 inh, AP ELISA ortho, D1 mod)
CCC(=O)Nc1ccc(C(=O)Nc2cccnc2)cc1	none
CCOc1ccc2nc(NS(=O)(=O)Cc3ccccc3)sc2c1	none (no result: MMP13 inh, AP ELISA ortho, D1 mod)
CCCC[C@H]1C2=C3[C@@H](CC(C(=O)OC)=C[C@@H](C(=O)OC)[C@H]3C(C)(C)C2=O)n2c(=O)n(-c3ccccc3)c(=O)n21	none (no result: MMP13 inh, Calb biofilm kill, AP ELISA ortho, D1 mod)
Cc1cc2ncn(C(=O)c3c(-c4ccccc4)noc3C)c2cc1C	DAT uptake mod -2.34 (no result: Calb biofilm kill)
COc1ccc(-c2cc3nc(C)cc(N)n3n2)cc1	DAT uptake mod -8.43 (no result: MMP13 inh, AP ELISA ortho, D1 mod)
O=c1cc(-c2c(F)c(F)c(F)c(F)c2F)oc2c(F)c(F)c(F)c(F)c12	none
Cn1c(=O)cc(OCC(=O)NCCCN2CCN(c3ccccc3F)CC2)c2ccccc21	none
c1c2c(cc3sc(N4CCOCC4)nc13)OCCO2	D1 mod -4.87 (no result: Calb biofilm kill)
CC(CCc1ccccc1)NC(=O)C(Cc1ccccc1)NS(=O)(=O)c1cccs1 (stereo unspecified)	Calb biofilm kill 33 (no result: MMP13 inh, AP ELISA ortho, D1 mod)
COc1cccc(SCc2noc(C(=O)NCCCN3CCOCC3)c2C(=O)NCCCN2CCOCC2)c1	none (no result: MMP13 inh, Calb biofilm kill, AP ELISA ortho, D1 mod)
COc1ccccc1C1CC(=O)Nc2cc3c(cc21)OCCO3 (stereo unspecified)	none
c1cncc(-c2noc(CC3CCCCC3)n2)c1	none (no result: MMP13 inh, AP ELISA ortho, D1 mod)
Cc1ccccc1Cn1nnc(-c2cccc(C(=O)O)c2)n1	D1 mod -2.7
O=C(NC1CC1)C1=C[C@@H](c2csc3ccccc23)C[C@@H](OCc2ccc(CO)cc2)O1	none (no result: MMP13 inh, Calb biofilm kill, AP ELISA ortho, D1 mod)
COc1cccc(-n2ccnc2SCC(=O)Nc2cc(OC)ccc2OC)c1	DAT uptake mod 1.52
CN1CCN(c2nc(-c3cccnc3)nc3ccccc23)CC1	none (no result: AP ELISA ortho, D1 mod)
O=C(O)c1cccc(-c2nnn(Cc3ccccc3Cl)n2)c1	none (no result: MMP13 inh, AP ELISA ortho, D1 mod)
Clc1ccc2nc(N3CCCCC3)[nH]c2c1	D1 mod -4.95
COc1ccccc1NC(=O)NCCCN1CCN(c2cccc(Cl)c2)CC1	D1 mod -4.2
Cc1cccnc1Nc1nc(-c2ccc(O)cc2)cs1	DAT uptake mod 4.6 (no result: MMP13 inh, AP ELISA ortho, D1 mod)
COc1ccccc1NS(=O)(=O)c1ccc2c(c1)n(C)c(=O)n2C	none (no result: MMP13 inh, Calb biofilm kill, AP ELISA ortho, D1 mod)
COC(=O)c1cc(NC(=O)CC2SC(=Nc3ccccc3)N(CCc3c[nH]c4ccccc34)C2=O)cc(C(=O)OC)c1 (stereo unspecified)	none (no result: MMP13 inh, Calb biofilm kill, AP ELISA ortho, D1 mod)
O=C(c1ccc2c(=O)n3c(nc2c1)CCCCC3)N1CCN(C(c2ccccc2)c2ccccc2)CC1	DAT uptake mod -4.1 (no result: MMP13 inh, Calb biofilm kill, AP ELISA ortho, D1 mod)
CCC(CC)C(=O)Nc1c(C)n(C)n(-c2ccccc2)c1=O	none (no result: MMP13 inh, AP ELISA ortho, D1 mod)
COC(=O)c1ccc[n+](CCc2c[nH]c3ccccc23)c1	none (no result: MMP13 inh, Calb biofilm kill, AP ELISA ortho, D1 mod)
O=C(c1cn(-c2ccccc2)nc1-c1ccncc1)n1nnc2ccccc21	D1 mod 12.3
Cn1c(N2CCOCC2)nc2c1c(=O)n(Cc1ccc(Cl)cc1)c(=O)n2C	D1 mod 4.41
COc1ccc(/C=N/OCC(=O)N2CC3(C)CC2CC(C)(C)C3)cc1 (stereo unspecified)	DAT uptake mod 3.7 (no result: MMP13 inh, Calb biofilm kill, AP ELISA ortho, D1 mod)
Cc1ccc2nsnc2c1S(=O)(=O)N1CCN(Cc2ccc3c(c2)OCO3)CC1	DAT uptake mod 5.41
O=C(c1ccco1)N1CCN(C(=O)c2ccc(COc3ccc4c(c3)CCC4)o2)CC1	DAT uptake mod 3.7 (no result: MMP13 inh, AP ELISA ortho, D1 mod)
Cc1ccc(OCc2nc(-c3ccccn3)no2)c(Br)c1	D1 mod -5.67
c1ccc2c(CCNc3ncnc4nc[nH]c34)c[nH]c2c1	D1 mod -5.52
CCSc1nnc(-c2cccc(S(=O)(=O)N(C)C)c2)n1-c1cc(OC)ccc1OC	none
Cc1c(C(=O)N2CC(C)OC(C)C2)sc2nc(-c3ccc(F)cc3)cn12 (stereo unspecified)	D1 mod -3.01 (no result: DAT uptake mod)
CCOC(=O)C1CCN(C(=O)COC(=O)COc2ccccc2OC)CC1	DAT uptake mod -8.5
Cn1c(=O)n(C/C=C/c2ccccc2)c(=O)c2c1nc1n2CCCN1Cc1ccccc1	none
CCc1nc(NCC2CCCN2CC)c2nnn(Cc3ccccc3F)c2n1 (stereo unspecified)	none
